# Rows were chosen to be rich in hits. Some 2.2% of all compounds tested hit in one or more screens of this group.
# FLuc stim CS – firefly luciferase counter-screen for stimulation assays | ATPlite luciferase biochemical, luminescence, 10 min; 0 = ATP-free wells, 1 = DMSO control | activation factor at 10 µM | 200,000 tested, under 10 active | AID 1027;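 active = luciferase activation factor, scaled between plate controls, of at least 2 with compound at 10 µM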
# Target sequence (P08659 whole entry, looked up): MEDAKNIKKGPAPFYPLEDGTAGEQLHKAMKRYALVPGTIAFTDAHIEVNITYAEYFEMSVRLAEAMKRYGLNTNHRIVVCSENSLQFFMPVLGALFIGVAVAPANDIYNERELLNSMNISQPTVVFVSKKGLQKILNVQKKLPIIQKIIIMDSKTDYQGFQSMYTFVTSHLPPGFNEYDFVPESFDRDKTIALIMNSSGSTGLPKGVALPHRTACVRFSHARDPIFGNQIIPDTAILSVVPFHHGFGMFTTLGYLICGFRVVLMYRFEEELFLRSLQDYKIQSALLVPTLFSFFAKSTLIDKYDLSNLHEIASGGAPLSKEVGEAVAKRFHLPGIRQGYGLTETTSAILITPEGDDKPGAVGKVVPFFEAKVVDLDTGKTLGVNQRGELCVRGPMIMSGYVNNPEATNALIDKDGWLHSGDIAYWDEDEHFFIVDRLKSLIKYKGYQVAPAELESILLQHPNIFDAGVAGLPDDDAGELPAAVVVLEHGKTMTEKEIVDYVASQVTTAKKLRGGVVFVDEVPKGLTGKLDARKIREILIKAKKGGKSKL
#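 Material: Luciferase/luciferin reagent mix; Doses: test compounds dosed from 2 mM stocks in 100% DMSO; Schedule: 10 min incubation after luciferase reagent addition, room temperature; Measured by: luminescence from luciferase reaction; Read-out: luminescence gain marking luciferase activators.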
# STAT3 inh-1 – STAT3 signaling inhibition; U3A cells, IL-6 STAT3-luciferase reporter, luminescence; host cell line lacks STAT1; inhibition, % at 5.5 µM; 190,000 compounds, 0.89% hits; AID 862;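 active = inhibition above the mean inhibition across all screened compounds plus 3 SD, cut at about 44% in these data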;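 note: 0% = DMSO only wells and 100% = 100 µM nifuroxazide control wells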
# HSP90 refold inh – HSP90 refolding inhibition in rabbit reticulocyte lysate; inhibition, % at 5.6 µM; luciferase refolding luminescence, 3 h; 290,000 compounds, 0.91% hits;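 active = inhibition above the screen-wide mean plus 3 SD, computed separately per campaign, cut at about 16% in these data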;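 note: 0% = DMSO wells and 100% = 60 µM geldanamycin wells; inhibitors lower the luminescence because luciferase stays unfolded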
# C8 TRAIL sens – caspase-8 TRAIL sensitization; 360,000 compounds, 1% hits; AID 624354; inhibition (viability loss, TRAIL sensitization), % at 10 µM; NB7+C8 cells + TRAIL, ATPlite viability luminescence;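 active = compounds causing at least 50% loss of cell viability in the single-dose screen, relative to plate controls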
# PPC-1+TRAIL kill – kills PPC-1 cancer cells in the presence of TRAIL; PPC-1 cells + TRAIL, ATPLite viability luminescence; 220,000 compounds, 0.41% hits; AID 1443; cell killing (% activity), % at 4 µM or 5 µM;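 active = cell killing above 50% in the first pass at 4 µM, then a duplicate retest at 5 µM averaging 50% or more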;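 note: plate controls were cells with TRAIL plus DMSO for no effect and medium-only wells lacking cells for full effect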
# FLuc inh counter – counter-screen for luciferase assay inhibitors: firefly luciferase inhibition; P08659; inhibition, % at 10 µM; ATPLite firefly luciferase biochemical luminescence, 10 min; 200,000 compounds, 1.5% hits;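 active = inhibition above about 50% when tested at 10 µM, limit read from the data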
# STAT3 inh-2 – confirmation of STAT3 signaling inhibitors | U3A cells, IL-6 STAT3 luciferase reporter, luminescence; cell line lacks STAT1 | shares compounds with STAT3 inh-1 | AID 1265 | inhibition, % at 5.7 µM | 1,200 compounds, 45% hits;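 active = inhibition above the hit cutoff computed for the primary STAT3 screen, cut at about 44% in these data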;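 note: 0% = IL-6 plus DMSO and 100% = IL-6 plus nifuroxazide control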
# NFkB inh STAT3ct – NF-kappaB inhibition in STAT3 inhibitor counter-screen. 1,200 compounds, 36% hits. AID 1308. shares compounds with STAT3 inh-1. inhibition, % at 5.7 µM. HEK293T NF-kB luciferase reporter, TNF-alpha induced;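 active = inhibition above the mean of solvent-only control wells plus 3 SD, cutoff set per campaign, cut at about 13% in these data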;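 note: 0% = TNF-alpha with DMSO and 100% = TNF-alpha with MG high control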
# STAT1 inh 2 – STAT1 inhibition in STAT3 inhibitor counter-screen; shares compounds with STAT3 inh-1; NIH 3T3 STAT1-luciferase reporter, IFN-gamma induced, luminescence; inhibition, % at 5.7 µM; 1,200 compounds, 27% hits;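 active = inhibition above the mean plus 3 SD of solvent-only control wells, limit set per screening run, cut at about 16% in these data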;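 note: 0% = DMSO with IFN-gamma and 100% = nifuroxazide control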
# * = called active by the depositor; / = no result given.
SMILES,FLuc stim CS,STAT3 inh-1,HSP90 refold inh,C8 TRAIL sens,PPC-1+TRAIL kill,FLuc inh counter,STAT3 inh-2,NFkB inh STAT3ct,STAT1 inh 2
C[n+]1c2n(c3ccccc31)N=C(c1cc(C(C)(C)C)c(O)c(C(C)(C)C)c1)CS2,1.1,79*,0,42,36,-7,79*,37*,-3
O=C(CN1CCC(c2nc3ccccc3s2)CC1)N1CCCCC1,1,4,-5,-4,0,0,/,/,/
COc1cc(CSc2nnnn2-c2ccc(C)cc2)cc(OC)c1OC,1,69*,0,21,-4,-1,70*,26*,22*
Cc1ccc(NC(=O)C2(N(CC(C)C)C(=O)Cn3nnnc3N)CCCCC2)cc1,1.1,5,2,-19,-9,-10,/,/,/
COC(=O)C1(C(=O)OC)c2ccccc2N(S(=O)(=O)c2ccc(C)cc2)C1CC(=O)c1ccccc1 (stereo unspecified),/,/,/,10,/,/,/,/,/
COc1ccc(CN(C)Cc2nc(Cc3cccc(F)c3)no2)c2cccnc12,1,61*,-11,24,5,-2,62*,19*,26*
CC(=O)Nc1ccc(NC(=O)Oc2ccccc2)cc1,1,-1,1,10,24,1,/,/,/
O=C(Nc1cc(S(=O)(=O)N2CCCCC2)ccc1Cl)c1ccccc1NS(=O)(=O)c1ccc(F)cc1,1,51*,-2,45,24,0,36,18*,29*
Cc1ccc(OCCN2CCN(c3ncnc4sc(C)c(C)c34)CC2)cc1,1.1,79*,1,15,0,-6,81*,26*,25*
Cc1ccc(NC(=O)c2sc3ccccc3c2Cl)nc1,0.2,49*,-6,70*,40,80*,0,0,-72
Cc1cc(C(=O)CSc2nc3ccccc3c(=O)n2C)c(C)n1Cc1ccc2c(c1)OCO2,1,58*,5,30,-4,2,76*,28*,25*
Cc1nc2ccccc2n1CC(O)COc1ccc(Br)cc1 (stereo unspecified),1.1,22,2,22,21,-8,/,/,/
NC(=O)C1CCN(c2ccc(S(=O)(=O)N3CCC(Cc4ccccc4)CC3)cn2)CC1,1,64*,3,-9,26,-5,55*,9,8
CN(C)S(=O)(=O)Oc1ccsc1C(=O)Nc1cccc(Cl)c1,0.9,2,3,4,8,5,/,/,/
COc1cc(C)c(Cl)cc1S(=O)(=O)NCc1ccncc1,1,70*,1,/,14,2,66*,19*,21*
CCOC(=O)c1cnc2c(-c3ccccc3)cnn2c1C,0.2,20,-2,58*,23,75*,/,/,/
Cc1ccc2nc(-c3ccc(NC(=O)COC(=O)c4ccc([N+](=O)[O-])o4)cc3)sc2c1,0.5,55*,2,71*,51*,47,35,-9,-67
C#CCOCCOCCOCCNc1nc(N2CCN(C(=O)[C@H](Cc3cc4ccccc4[nH]3)n3cc([C@@H](N)C(C)CC)nn3)CC2)nc(N2CCN(C(=O)[C@H](CCCCN)n3cc([C@@H](N)CO)nn3)CC2)n1 (stereo partly specified),1.1,/,12,/,22,-9,/,/,/
Cn1nc(CC(=O)Nc2ccc(N3CCN(C(=O)OC(C)(C)C)CC3)cc2)c2ccccc2c1=O,1.1,80*,4,25,12,-11,83*,32*,22*
CC(=O)c1ccc(NC(=O)CSc2nnc(NC(=O)C3CC3)s2)cc1,/,/,-7,-13,/,/,/,/,/
O=C(O)c1ccc(NCCC2=CCCCC2)c([N+](=O)[O-])c1,1,16,-3,-5,0,0,/,/,/
Cc1nc2sccn2c1-c1csc(NCc2ccccc2)n1,1,66*,1,13,6,2,51*,9,12
CCCN(Cc1ccc(C)cc1)C(=O)c1ccc(CNS(=O)(=O)c2ccc(C(C)=O)cc2)cc1,/,/,/,10,/,/,/,/,/
Cc1ccc(S(=O)(=O)Nc2ccccc2C(=O)Nc2nc(-c3ccc(F)cc3)cs2)cc1,1,45*,-6,53*,25,2,33,18*,26*
CCOC(=O)C1CCCN(S(=O)(=O)c2ccc(S(=O)(=O)N(CC)CC)cc2)C1 (stereo unspecified),1.1,78*,0,48,30,-7,83*,34*,27*
SMILES,FLuc stim CS,STAT3 inh-1,HSP90 refold inh,C8 TRAIL sens,PPC-1+TRAIL kill,FLuc inh counter,STAT3 inh-2,NFkB inh STAT3ct,STAT1 inh 2
N#Cc1c(NC(=O)CSc2ncn[nH]2)sc2c1CCCC2,1,60*,4,8,2,-1,57*,18*,2
CCOc1cc(/C=C2\CCn3c2nc2cc(Cl)ccc2c3=O)ccc1O,/,/,-1,-17,/,/,/,/,/
COc1ccccc1NC(=O)Cc1nn(C)c(=O)c2ccccc12,1.1,54*,-3,12,7,-6,54*,13*,18*
Cc1cc(C(=O)COc2ccccc2C(N)=O)c(C)n1CC1CCCO1 (stereo unspecified),0.9,73*,2,26,7,12,70*,22*,16*
CC(C)(C)n1cnc2cc(NC(=O)c3ccccc3)ccc21,/,/,5,46,/,/,/,/,/
COC(=O)C(Cc1ccccc1)NC(=O)C(CC(C)C)NC(=O)OC(C)(C)C (stereo unspecified),1.1,3,2,-6,-5,-5,/,/,/
CCOc1ccccc1NC(=O)CSc1nncc2ccccc12,/,/,1,-4,/,/,/,/,/
O=C(COC(=O)CCSc1ccccc1)NCc1ccc(F)cc1,1,3,-1,1,-18,1,/,/,/
O=C(NCCCN1CCOCC1)c1ccc(Sc2cccc(Cl)c2)c([N+](=O)[O-])c1,1.1,0,-2,13,25,-8,/,/,/
COC(=O)c1ccc2c(c1)C(=O)/C(=C/c1ccc(O)cc1)O2,0.9,-1,4,21,-1,11,/,/,/
O=C(NNC(=O)c1ccccn1)c1ccc(OC(F)F)cc1,/,/,/,39,/,/,/,/,/
CCc1n[nH]c2c1/C(=N\O)CC(c1ccccc1)C2 (stereo unspecified),1,44*,-2,-6,10,-1,30,10,10
N/C(=N\N=C\c1cccc([N+](=O)[O-])c1)c1nonc1N,/,/,4,-19,8,/,/,/,/
Cc1nc(CN(C)C(=O)c2cc(COc3ccc4ncccc4c3)on2)cs1,1,71*,3,17,0,-4,62*,19*,24*
CCc1nnc(NC(=O)C2Cc3ccccc3CN2S(=O)(=O)CC)s1 (stereo unspecified),1.1,17,3,-2,8,-7,/,/,/
CCCOc1ccc(Cn2cnc3ccccc32)cc1,1,48*,4,15,3,0,29,-1,7
Cc1nc(NC(C)c2ccccc2)c2oc3ccccc3c2n1 (stereo unspecified),1,46*,0,25,5,2,29,-2,12
CC1(C)CC(NC(=O)c2c(N)no[n+]2[O-])CC(C)(C)N1,1,-5,-3,-1,2,0,/,/,/

# Assay outcomes from PubChem BioAssay.
